Results gathered from unrelated publications.
Compare with care: the assays were run in different laboratories.

| Compound | cell line | assay | setting | IC50 |
| --- | --- | --- | --- | --- |
| CC1(C)CCC(CN2CCN(c3ccc(C(=O)NS(=O)(=O)c4ccc(NCC5CCOCC5)c([N+](=O)[O-])c4)c(Oc4cnc5[nH]ccc5c4)c3)CC2)=C(c2ccc(Cl)cc2)C1 | Maver1 | cell growth or viability, ATP luminescence | 48 h | 0.0065 µM |
| COc1cc2c3c(n(CCCNC(C)C)c(=O)c2cc1OC)-c1nc2c(cc1C3=O)OCO2 | HL-60 | cell growth or viability, MTS | 72 h | 0.328 µM |
| C#CCOc1ccc(/C=C/c2cc(OC)cc(OC)c2-c2cnnn2C(=O)NCC)cc1 | RAW264.7 | NO release, inhibitor, Griess | 24 h, LPS-stimulated | 10.6 µM |
| CC(C)Oc1ccc(S(=O)(=O)c2ccc(Oc3cc(OCC(N)=O)c(C(=O)C(Cl)Cl)cc3[N+](=O)[O-])cc2)cc1 | NCI-H1299 | cell growth or viability, MTT | 72 h | 0.31 µM |
| CC#CCOc1ccc(/C=C/c2cc(OC)cc(OC)c2-c2cnnn2C(=O)NC(C)C)cc1 | RAW264.7 | NO release, inhibitor, Griess | 24 h, LPS-stimulated | 5.5 µM |
| COc1cc(NC(=O)c2cccc(I)c2)ccc1S(N)(=O)=O | RAW264.7 | cell growth or viability, MTT | 48 h | > 100 µM |
| COc1ccc(NC(=O)C2=C(C)NC(C)=C(C(=O)Nc3cc(OC)c(Cl)cc3OC)C2c2cccc(Cl)c2)c(OC)c1 (centres unmarked) | Vero | cell growth or viability, MTT |  | 49.6 µM |
| CCOc1ccc(C(=O)Nc2ccc(S(N)(=O)=O)c(OC)c2)cc1 | RAW264.7 | cell growth or viability, MTT | 48 h | > 100 µM |
| CCNCCCn1c2c(c3cc(OC)c(OC)cc3c1=O)C(=O)c1cc3c(nc1-2)OCO3 | HL-60 | cell growth or viability, MTS | 72 h | 0.27 µM |
| CC(C)c1ccccc1[C@@H]1CCCN1C1CC2(CCN(c3ccc(C(=O)NS(=O)(=O)c4ccc(NC[C@H]5CC[C@](C)(O)CC5)c([N+](=O)[O-])c4)c(Oc4cnc5[nH]ccc5c4)c3)CC2)C1 | HL-60 | cell growth or viability, ATP luminescence | 48 h | 0.381 µM |
| COc1cc(NC(=O)c2ccc(C#N)cc2)ccc1S(N)(=O)=O | RAW264.7 | cell growth or viability, MTT | 48 h | > 100 µM |
| C#CCOc1ccc(/C=C/c2cc(OC)cc(OC)c2-c2cnnn2C(=O)NCCC)cc1 | RAW264.7 | NO release, inhibitor, Griess | 24 h, LPS-stimulated | 0.7 µM |
| COc1ccc(NC(=O)C2=C(C)NC(C)=C(C(=O)Nc3ccc(OC)cc3OC)C2c2cccc(Cl)c2)c(OC)c1 | Vero | cell growth or viability, MTT |  | 67.5 µM |
| COc1cc2c3c(n(CCCN4CCOCC4)c(=O)c2cc1OC)-c1nc2c(cc1C3=O)OCO2 | HL-60 | cell growth or viability, MTS | 72 h | > 2 µM |
| COc1cc(NC(=O)c2ccccn2)ccc1S(N)(=O)=O | RAW264.7 | cell growth or viability, MTT | 48 h | > 100 µM |
| C=C(F)C(=O)N1CCN(c2nc(OC[C@@H]3CCCN3C)nc3c2CCN(c2cccc4cccc(Cl)c24)C3)C[C@@H]1CC#N | OV56 | cell growth or viability, ATP luminescence | 3D culture | > 1 µM |
| COc1cc2c(NC3CCN(CCCC(=O)NCCCCCCCCCCCC(=O)N[C@H](C(=O)N4C[C@H](O)C[C@H]4C(=O)NCc4ccc(-c5scnc5C)cc4)C(C)(C)C)CC3)nc(N3CCC(F)(F)CC3)nc2cc1OCCCN1CCCC1 | NCI-H1299 | cell growth or viability, CCK-8 | 8 days | 5 µM |
